Holding throughout (type): functional
The test system of one experiment is HeLa. Put plainly: Antiproliferative activity against human HeLa cells after 48 hrs by SRB assay. Put shortly: (§1)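 Cells grown in RPMI 1640 with 5% heat-inactivated FCS and 2 mM L-glutamine. Seeded per well at 20,000 (WiDr), 15,000 (T-47D) or 10,000 (HeLa, SW1573, HBL-100). Dosing started the day after plating, in triplicate at 1–100 µM, with 0.25% DMSO as the vehicle control. After 48 h, TCA fixation, SRB staining and OD at 492 nm. Percentage growth calculated against untreated cells from OD at T0 and end, using NCI formulas.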
For orientation: The SRB assay estimates cell density from bound dye.

A further experiment deals with T47D. Description: Antiproliferative activity against human T47D cells after 48 hrs by SRB assay. Put shortly: as §1
The test system of the next experiment is HBL-100. Description: Antiproliferative activity against human HBL100 cells after 48 hrs by SRB assay. The note with it: HBL-100, 48 h. Put shortly: as §1
In a further experiment the test system is SW1573. Description: Antiproliferative activity against human SW1573 cells after 48 hrs by SRB assay. The note with it: SW1573, 48 h. Put shortly: as §1
The subject of the next experiment is WiDr. Put plainly: Antiproliferative activity against human WiDr cells after 48 hrs by SRB assay. Put shortly:
as §1

A value given as a limit tells only on which side of the number the result lay.

In ChEMBL document CHEMBL2417382, “Derivatives of grindelic acid: from a non-active natural diterpene to synthetic antitumor derivatives” (2013) one finds GI50 data, which are given here for 23 molecules.

One may read the GI50 as the concentration at which growth is held to half of that of the control.

As for `C#CCNC(=O)OCC[C@]1(C)CC[C@@]2(O1)C(C)=CC[C@H]1C(C)(C)CCC[C@@]12C`, the GI50 is 14 µM in the experiment on HeLa; 16 µM with T47D; 14 µM in the experiment on HBL-100; 13 µM with SW1573; 12 µM in the experiment on WiDr.

As to `CC1=CC[C@H]2C(C)(C)CCC[C@]2(C)[C@@]12CC[C@@](C)(CCn1cc(COc3cccc(OCc4cn(CC[C@]5(C)CC[C@@]6(O5)C(C)=CC[C@H]5C(C)(C)CCC[C@@]56C)nn4)c3)nn1)O2`, the 50% growth inhibitory concentration (GI50) with HeLa, in the experiment on T47D, with HBL-100, in the experiment on SW1573 and in the experiment with WiDr was > 100 µM throughout.

With `CC1=CC[C@H]2C(C)(C)CCC[C@]2(C)[C@@]12CC[C@@](C)(CC(=O)N(Cc1ccccc1)C(C)(C)C(=O)NCc1ccccc1)O2`, the 50% growth inhibitory concentration (GI50) with HeLa was determined as 1.6 µM; in the experiment with T47D, 1.9 µM; in the experiment on HBL-100, 0.95 µM; in the experiment with SW1573, 1.2 µM; with WiDr it was 1.8 µM.

With `CC1=CC[C@H]2C(C)(C)CCC[C@]2(C)[C@@]12CC[C@@](C)(C/C=C/CO)O2`, the GI50 worked out at 18 µM in the experiment with HeLa; 17 µM in the experiment on T47D; 17 µM in the experiment with HBL-100; 17 µM in the experiment with SW1573; 17 µM in the experiment with WiDr.

In the case of `CC[C@@]1(O)C(=O)OCc2c1cc1n(c2=O)Cc2cc3ccccc3nc2-1` [CAMPTOTHECIN], the 50% growth inhibitory concentration (GI50) in the experiment on HeLa amounted to 0.6 µM; in the experiment with T47D, 2 µM; in the experiment with HBL-100 it was 0.23 µM; in the experiment with SW1573, 0.25 µM; with WiDr it was 1.8 µM.

As to `CC1=CC[C@H]2C(C)(C)CCC[C@]2(C)[C@@]12CC[C@@](C)(CCOC(=O)NCCCN(C)C)O2`, the GI50 in the experiment with HeLa amounted to 7.8 µM; with T47D it was 4.3 µM; with HBL-100, 6.1 µM; in the experiment with SW1573, 8 µM; in the experiment on WiDr it was 1.4 µM.

`CC1=CC[C@H]2C(C)(C)CCC[C@]2(C)[C@@]12CC[C@@](C)(CC(=O)N(Cc1ccccc1)C(C)(C)C(=O)NC(C)(C)C(C)(C)C)O2`: the concentration for 50% growth inhibition (GI50) in the experiment on HeLa turned out to be 30 µM; in the experiment with T47D it was 40 µM; in the experiment with HBL-100 it was 10 µM; with SW1573, 14 µM; in the experiment on WiDr, 49 µM.

Regarding `CC1=CC[C@H]2C(C)(C)CCC[C@]2(C)[C@@]12CC[C@@](C)(CC(=O)N(Cc1ccccc1)C(C)(C)C(=O)Nc1c(C)cccc1C)O2`, the GI50 is 11 µM with HeLa; 31 µM in the experiment with T47D; 8.9 µM in the experiment on HBL-100; 5.1 µM in the experiment with SW1573; 38 µM with WiDr.

In the case of `CC1=CC[C@H]2C(C)(C)CCC[C@]2(C)[C@@]12CC[C@@](C)(CCn1cc(CCCCc3cn(CC[C@]4(C)CC[C@@]5(O4)C(C)=CC[C@H]4C(C)(C)CCC[C@@]45C)nn3)nn1)O2`, the GI50 in the experiment on HeLa worked out at 2.7 µM; in the experiment with T47D, 4.3 µM; in the experiment with HBL-100, 2.9 µM; in the experiment with SW1573 it was 3 µM.

As for `CC1=CC[C@H]2C(C)(C)CCC[C@]2(C)[C@@]12CC[C@@](C)(CCOC(=O)NCc1cn(CC[C@]3(C)CC[C@@]4(O3)C(C)=CC[C@H]3C(C)(C)CCC[C@@]34C)nn1)O2`, the concentration for 50% growth inhibition (GI50) with HeLa, in the experiment with T47D, in the experiment with HBL-100, in the experiment on SW1573 and in the experiment with WiDr was > 100 µM in each case.

Take `CC1=CC[C@H]2C(C)(C)CCC[C@]2(C)[C@@]12CC[C@@](C)(CC(=O)N(Cc1ccccc1)C(C)(C)C(=O)NC1CCCCC1)O2`: the 50% growth inhibitory concentration (GI50) is 4.7 µM with HeLa; 4.4 µM in the experiment on T47D; 3.7 µM with HBL-100; 3.6 µM with SW1573; 5.1 µM in the experiment on WiDr.

Turning to `CC1=CC[C@H]2C(C)(C)CCC[C@]2(C)[C@@]12CC[C@@](C)(CC=O)O2`, the 50% growth inhibitory concentration (GI50) in the experiment with HeLa was 17 µM; in the experiment on T47D, 26 µM; in the experiment on HBL-100, 14 µM; with SW1573, 17 µM; in the experiment with WiDr, 15 µM.

On to `CC1=CC[C@H]2C(C)(C)CCC[C@]2(C)[C@@]12CC[C@@](C)(CC(=O)O)O2`, for which the GI50 with HeLa is 60 µM; with T47D, 69 µM; in the experiment on HBL-100 it was 46 µM; with SW1573, 49 µM; with WiDr, 57 µM.

Turning to `CC1=CC[C@H]2C(C)(C)CCC[C@]2(C)[C@@]12CC[C@@](C)(CC(=O)N(c1ccccc1)C(C)(C)C(=O)Nc1c(C)cccc1C)O2`, the 50% growth inhibitory concentration (GI50) with HeLa is 22 µM; with T47D, 21 µM; in the experiment with HBL-100, 8.7 µM; in the experiment with SW1573, 5.9 µM; in the experiment with WiDr it was 37 µM.

As for `CC1=CC[C@H]2C(C)(C)CC[C@H](O)[C@]2(C)[C@@]12CC[C@@](C)(CC(=O)O)O2`, the GI50 in the experiment on HeLa was > 100 µM; in the experiment with T47D, > 100 µM; in the experiment on HBL-100, > 100 µM; in the experiment with SW1573, > 72 µM; with WiDr it was > 100 µM.

In the case of `CC1=CC[C@H]2C(C)(C)CCC[C@]2(C)[C@@]12CC[C@@](C)(CCOC(=O)n1ccnc1)O2`, the GI50 in the experiment on HeLa came to 18 µM; with T47D, 17 µM; with HBL-100, 16 µM; in the experiment with SW1573, 17 µM; with WiDr, 13 µM.

Regarding `CC1=CC[C@H]2C(C)(C)CCC[C@]2(C)[C@@]12CC[C@@](C)(C[C@@H]1O[C@H]1CO)O2`, the GI50 in the experiment with HeLa was 17 µM; with T47D it was 16 µM; in the experiment with HBL-100, 16 µM; with SW1573 it was 18 µM; with WiDr, 19 µM.

For `CC1=CC[C@H]2C(C)(C)CCC[C@]2(C)[C@@]12CC[C@@](C)(CC(=O)N(c1ccccc1)C(C)(C)C(=O)NC(C)(C)C)O2`, the GI50 stood at 5.7 µM in the experiment on HeLa; 5.3 µM with T47D; 5.4 µM with HBL-100; 5.8 µM in the experiment on SW1573; 6.8 µM in the experiment with WiDr.

On to `CC1=CC[C@H]2C(C)(C)CCC[C@]2(C)[C@@]12CC[C@@](C)(CCN=[N+]=[N-])O2`, for which the GI50 in the experiment on HeLa, with T47D, in the experiment with HBL-100, with SW1573 and in the experiment on WiDr was > 100 µM in each case.

As to `CC1=CC[C@H]2C(C)(C)CCC[C@]2(C)[C@@]12CC[C@@](C)(CCO)O2`, the concentration for 50% growth inhibition (GI50) amounted to 17 µM in the experiment with HeLa; 16 µM in the experiment on T47D; 17 µM in the experiment on HBL-100; 19 µM with SW1573; 21 µM with WiDr.

Turning to `CC1=CC[C@H]2C(C)(C)CCC[C@]2(C)[C@@]12CC[C@@](C)(CC(=O)N(Cc1ccccc1)C(C)(C)C(=O)NC(C)(C)C)O2`, the concentration for 50% growth inhibition (GI50) was 5.3 µM with HeLa; 3.9 µM in the experiment on T47D; 4.6 µM in the experiment on HBL-100; 11 µM in the experiment with SW1573; 12 µM in the experiment on WiDr.

For `C#Cc1cccc(-c2cn(CC[C@]3(C)CC[C@@]4(O3)C(C)=CC[C@H]3C(C)(C)CCC[C@@]34C)nn2)c1`, the GI50 with HeLa, in the experiment with T47D, in the experiment on HBL-100, with SW1573 and in the experiment with WiDr was > 100 µM each time.

Take `CCCCNC(=O)C(C)(C)N(Cc1ccccc1)C(=O)C[C@]1(C)CC[C@@]2(O1)C(C)=CC[C@H]1C(C)(C)CCC[C@@]12C`: the GI50 in the experiment with HeLa is 2.9 µM; with T47D it was 3 µM; in the experiment on HBL-100 it was 1.9 µM; with SW1573, 1.8 µM; with WiDr, 3.1 µM.
